Converted amounts (≈) assume the structure as drawn. The source made the active and inactive calls. The rule behind the calls is not given here.

Common to all, as to format: functional
Experiment [1] relates to Escherichia coli. As to the kind of experiment: Antibacterial activity against Escherichia coli NCIM 2574 assessed as zone of inhibition at 80 ug/well incubated for 24 to 48 hrs by agar well diffusion method. To be noted: for zone of inhibition at 80 µg/disc: read-out: IZ. In outline: (§1)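 Strains from NCIM kept on nutrient agar slants at 4 C and grown overnight at 37 C in nutrient broth. 500 microlitres of 24-48 h culture swabbed onto nutrient agar. Compounds in DMSO loaded into 5 mm wells, with a DMSO vehicle plate and streptomycin reference. Incubated 24-48 h at 37 C. Zone of inhibition measured in mm and averaged over 4 replicates.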

For experiment [2], the system named is Staphylococcus epidermidis. As to the kind of experiment: Antibacterial activity against Staphylococcus albus NCIM 2178 assessed as zone of inhibition at 80 ug/well incubated for 24 to 48 hrs by agar well diffusion method. The following applies: for zone of inhibition at 80 µg/disc: read-out: IZ. In outline: as §1
On the technique in general: Agar diffusion results depend on both activity and mobility in agar.

Experiment [3] has as its system Proteus mirabilis. As to the kind of experiment: Antibacterial activity against Proteus mirabilis NCIM 2388 assessed as zone of inhibition at 80 ug/well incubated for 24 to 48 hrs by agar well diffusion method. In outline: as §1
In experiment [4] the test system is Aspergillus niger. In words: Antifungal activity against Aspergillus niger NCIM 504 assessed as inhibition of fungal growth incubated for 48 to 72 hrs by broth microdilution susceptibility method. The gist of the method: (§2)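 Tube micro-dilution in Sabouraud liquid medium. Stocks were made in DMSO and serially diluted twofold in broth to final […]. Tubes inoculated with organisms grown in potato dextrose broth and held 48-72 h at 30 C. MIC is the lowest concentration with no growth. DMSO and uninoculated-media controls were included, in triplicate.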
Background: In broth dilution the organism is exposed to a series of concentrations in liquid medium.

For experiment [5], the system named is Aspergillus niger. In words: Antifungal activity against Aspergillus niger NCIM 504 assessed as zone of inhibition at 80 ug/well incubated for 48 to 72 hrs by agar well diffusion method. The following applies: read-out: IZ. The gist of the method: (§3)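 Fungi kept on potato dextrose agar slants and grown in potato dextrose broth. 500 microlitres of 48-72 h spore suspension swabbed onto Mueller Hinton agar. Compounds in DMSO loaded into 5 mm wells, with a DMSO vehicle plate and fluconazole/ravuconazole positive-control plate. Incubated 48-72 h at 30 C. Clear zone measured in mm, mean of five replicates.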

In experiment [6] the test system is Candida albicans. As to the kind of experiment: Antifungal activity against Candida albicans NCIM 3100 assessed as inhibition of fungal growth incubated for 48 to 72 hrs by broth microdilution susceptibility method. The gist of the method: as §2
The subject of experiment [7] is Rhodotorula glutinis. As to the kind of experiment: Antifungal activity against Rhodotorula glutinis NCIM 3168 assessed as inhibition of fungal growth incubated for 48 to 72 hrs by broth microdilution susceptibility method. The gist of the method:
as §2

Experiment [8] concerns Rhodotorula glutinis. In words: Antifungal activity against Rhodotorula glutinis NCIM 3168 assessed as zone of inhibition at 80 ug/well incubated for 48 to 72 hrs by agar well diffusion method. To be noted: read-out: IZ. The gist of the method:
as §3

In experiment [9] the test system is Candida albicans. In words: Antifungal activity against Candida albicans NCIM 3100 assessed as zone of inhibition at 80 ug/well incubated for 48 to 72 hrs by agar well diffusion method. To be noted: read-out: IZ. The gist of the method: as §3

The term MIC denotes the lowest concentration that inhibits growth of the organism. Take `Cc1nc(-c2ccccc2)sc1-c1nn(-c2ccccc2)cc1-c1cn(Cc2ccc(Cl)cc2)nn1`: the zone of inhibition at 80 µg/disc stood at 13.2 mm in [1]; 12.2 mm in experiment [2]; 13.6 mm in [5]; 19 mm in experiment [8]; 11.5 mm in [9]. Moreover, in experiment [3], the “inhibition zone (IZ)” value was “inactive”. The MIC in experiment [4] is 31.2 µg/mL (≈ 61.4 µM); in experiment [7], 62.5 µg/mL (≈ 123 µM). Besides, the MIC result in experiment [6] is “inactive”.
For the molecule `Cc1ccc(Cn2cc(-c3cn(-c4ccccc4)nc3-c3sc(-c4ccccc4)nc3C)nn2)cc1`, the zone of inhibition at 80 µg/disc worked out at 10 mm in [1], 14 mm in [5], 19.5 mm in experiment [8] and 11.8 mm in experiment [9]. Besides, the “inhibition zone (IZ)” value in experiment [2] and in experiment [3] was “inactive” each time. The MIC in [4] was determined as 31.2 µg/mL (≈ 64 µM). Besides, the MIC result in experiment [6] and in experiment [7] was “inactive” in each case.
As for `Cc1ccc(Cn2cc(-c3cn(-c4ccccc4)nc3-c3sc(-c4ccc(Br)cc4)nc3C)nn2)cc1`, the zone of inhibition at 80 µg/disc in [1] is 11.6 mm; in experiment [2] it was 12.6 mm; in experiment [5], 12.4 mm; in experiment [8], 13.3 mm; in experiment [9] it was 14.6 mm. Also, the “inhibition zone (IZ)” value in experiment [3] is “inactive”. Besides, the MIC in experiment [4] came to 31.2 µg/mL (≈ 55.1 µM); in [7], 125 µg/mL (≈ 220 µM). Moreover, in experiment [6], the MIC result is “inactive”.
As to `Cc1ccc(-c2nc(C)c(-c3nn(-c4ccccc4)cc3-c3cn(Cc4ccc(F)cc4)nn3)s2)cc1`, the zone of inhibition at 80 µg/disc worked out at 10.6 mm in [1]; 11.2 mm in [2]; 16.3 mm in [5]; 16.2 mm in [8]; 12.5 mm in [9]. The “inhibition zone (IZ)” value in experiment [3] was “inactive”. For the same molecule, the values for the MIC in [4] and in experiment [7] were 62.5 µg/mL (≈ 123 µM) and 125 µg/mL (≈ 247 µM), respectively. The MIC result in experiment [6] was “inactive”.
As to `Cc1nc(-c2ccc(F)cc2)sc1-c1nn(-c2ccccc2)cc1-c1cn(Cc2ccc(Cl)cc2)nn1`, the “inhibition zone (IZ)” value in experiment [1] and in [3] was “inactive” each time. Besides, the zone of inhibition at 80 µg/disc worked out at 11.8 mm in experiment [2], 13.5 mm in [5], 14.5 mm in [8] and 10.4 mm in experiment [9]. Also, the MIC in [4] is 31.2 µg/mL (≈ 59.3 µM); in experiment [7], 125 µg/mL (≈ 237 µM). The MIC result in [6] was “inactive”.
With `Cc1ccc(Cn2cc(-c3cn(-c4ccccc4)nc3-c3sc(-c4ccc(Cl)cc4)nc3C)nn2)cc1`, the zone of inhibition at 80 µg/disc in [1] was found to be 12.4 mm; in [2], 12 mm; in [5] it was 11.4 mm; in experiment [8], 11.4 mm; in experiment [9] it was 13.8 mm. Moreover, the “inhibition zone (IZ)” value in experiment [3] was “inactive”. For the same molecule, the MIC in experiment [4] worked out at 125 µg/mL (≈ 239 µM); in experiment [6], 250 µg/mL (≈ 478 µM); in experiment [7], 125 µg/mL (≈ 239 µM).

The values are drawn from ChEMBL document CHEMBL4396915, “Synthesis of new thiazolyl-pyrazolyl-1,2,3-triazole derivatives as potential antimicrobial agents” (2019).
